Data: ChEMBL document CHEMBL3108756, “Evaluation of aminohydantoins as a novel class of antimalarial agents” (ACS Med Chem Lett, 2014)
Blank lines part the entries; values can stand above or below the compound they belong to. Activity calls are given as the source filed them. No cut-off for these calls is given here.

Experiments:
Plasmepsin V = Plasmepsin V (Plasmodium falciparum (isolate 3D7), UniProt Q8I6Z5); experiment: (§1) Inhibition of Plasmodium falciparum […] plasmepsin-5 using DABCYL-GNKRTLAQKQG-EDANS as substrate measured every 15 mins of 75 mins by fluorescence assay
Plasmodium falciparum [1] = experiment: Antimalarial activity against chloroquine-sensitive Plasmodium falciparum 3D7 infected in […] after 72 hrs by SYBR Green I-based fluorescence method; type: functional, organism-based; settings: 3D7, 72 h
Plasmodium falciparum [2] = experiment: Antimalarial activity against Plasmodium falciparum; type: functional, organism-based
Cytochrome P450 2D6 = Cytochrome P450 2D6 (Homo sapiens, UniProt P10635); experiment: Inhibition of human recombinant CYP2D6 after 30 mins; type: ADME; settings: recombinant enzyme, 0.5 h
Liver microsome [3] = experiment: Metabolic stability in human liver microsomes at 1 uM after 5 to 30 mins; type: ADME
[4] = Selectivity ratio of IC50 for human BACE1 to IC50 for Plasmodium falciparum plasmepsin-2
[5] = target: Plasmepsin V (Plasmodium falciparum (isolate 3D7)) (UniProt Q8I6Z5); experiment: as §1
Cytochrome P450 3A4 = Cytochrome P450 3A4 (Homo sapiens, UniProt P08684); experiment: Inhibition of human recombinant CYP3A4 after 30 mins; type: ADME; settings: recombinant enzyme, 0.5 h
Liver microsome [6] = experiment: Metabolic stability in rat liver microsomes at 1 uM after 5 to 30 mins; type: ADME
[7] = Selectivity ratio of IC50 for human cathepsin E to IC50 for Plasmodium falciparum plasmepsin-2
[8] = Metabolic stability in mouse liver microsomes at 1 uM after 5 to 30 mins; type: ADME, Microsome
Plasmodium chabaudi [9] = experiment: Antimalarial activity against Plasmodium chabaudi ASS infected in NIH mouse assessed as inhibition of parasitemia at 100 mg/kg, po qd for 4 days; type: functional; settings: 96 h
Summary of the method: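 Mice infected with P. chabaudi were given oral doses once daily for four days, starting four hours after infection. Parasitemia was read on Day 4 postinoculation and expressed as percent inhibition of parasitemia.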

HepG2 = experiment: Cytotoxicity against human HepG2 cells after 72 hrs; type: cell-based; settings: hepg2, 72 h
Mus musculus = experiment: Toxicity in Plasmodium chabaudi ASS infected NIH mouse assessed as survival at 10 to 300 mg/kg, po qd for 4 days; type: organism-based; design: dose 10-300 mg/kg, route oral; settings: in vivo, 96 h
Plasmodium falciparum [10] = experiment: Antimalarial activity against chloroquine-sensitive Plasmodium falciparum 3D7 infected in […] after 48 hrs by SYBR Green I-based fluorescence method; type: functional, organism-based
Cytochrome P450 2C19 = Cytochrome P450 2C19 (Homo sapiens, UniProt P33261); experiment: Inhibition of human recombinant CYP2C19 after 30 mins; type: ADME; settings: recombinant enzyme, 0.5 h
Cytochrome P450 2C9 = Cytochrome P450 2C9 (Homo sapiens, UniProt P11712); experiment: Inhibition of human recombinant CYP2C9 after 30 mins; type: ADME; settings: recombinant enzyme, 0.5 h
[11] = Selectivity ratio of IC50 for human cathepsin D to IC50 for Plasmodium falciparum plasmepsin-2
Plasmodium falciparum [12] = experiment: Antimalarial activity against chloroquine and pyrimethamine-resistant Plasmodium falciparum Dd2 infected in […] after 48 hrs by SYBR Green I-based fluorescence method; type: functional; settings: Dd2, 48 h
Cytochrome P450 1A2 = target: T1, Cytochrome P450 1A2 (Homo sapiens, UniProt P05177); experiment: Inhibition of human recombinant CYP1A2 after 30 mins; type: ADME; settings: recombinant enzyme, 0.5 h
T1 sequence (P05177 whole entry): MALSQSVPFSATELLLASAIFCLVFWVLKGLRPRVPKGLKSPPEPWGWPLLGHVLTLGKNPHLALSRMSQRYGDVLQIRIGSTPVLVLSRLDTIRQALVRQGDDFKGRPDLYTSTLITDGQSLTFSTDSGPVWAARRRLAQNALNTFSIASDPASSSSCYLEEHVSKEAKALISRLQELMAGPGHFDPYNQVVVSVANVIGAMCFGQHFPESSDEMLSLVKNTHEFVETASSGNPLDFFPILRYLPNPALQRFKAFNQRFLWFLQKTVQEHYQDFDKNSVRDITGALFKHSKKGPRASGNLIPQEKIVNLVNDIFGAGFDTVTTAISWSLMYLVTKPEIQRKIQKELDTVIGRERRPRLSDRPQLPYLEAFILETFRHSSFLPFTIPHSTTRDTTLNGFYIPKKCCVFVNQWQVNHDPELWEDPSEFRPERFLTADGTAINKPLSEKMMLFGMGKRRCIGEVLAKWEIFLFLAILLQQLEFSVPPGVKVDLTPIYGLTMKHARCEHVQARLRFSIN

Plasmodium chabaudi [13] = experiment: Antimalarial activity against Plasmodium chabaudi ASS infected in NIH mouse assessed as inhibition of parasitemia at 150 to 300 mg/kg, po qd for 4 days; type: functional; settings: dose mg/kg 150-300

Cytochrome P450 3A4, sequence (P08684 whole entry): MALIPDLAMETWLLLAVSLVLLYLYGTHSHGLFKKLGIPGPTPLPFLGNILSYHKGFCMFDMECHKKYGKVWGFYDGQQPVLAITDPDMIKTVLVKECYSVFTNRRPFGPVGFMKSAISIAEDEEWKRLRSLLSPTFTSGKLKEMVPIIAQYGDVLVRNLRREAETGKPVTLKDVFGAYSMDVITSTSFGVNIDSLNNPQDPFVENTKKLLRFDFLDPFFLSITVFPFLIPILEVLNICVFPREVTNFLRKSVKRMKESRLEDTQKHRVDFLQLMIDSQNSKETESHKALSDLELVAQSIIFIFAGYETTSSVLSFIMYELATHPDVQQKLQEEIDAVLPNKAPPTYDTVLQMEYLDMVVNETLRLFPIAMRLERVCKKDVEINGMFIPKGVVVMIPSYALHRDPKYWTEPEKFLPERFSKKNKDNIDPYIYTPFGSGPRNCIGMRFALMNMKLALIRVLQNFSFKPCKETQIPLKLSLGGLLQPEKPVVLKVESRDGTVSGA
Cytochrome P450 2C19, sequence (P33261 whole entry): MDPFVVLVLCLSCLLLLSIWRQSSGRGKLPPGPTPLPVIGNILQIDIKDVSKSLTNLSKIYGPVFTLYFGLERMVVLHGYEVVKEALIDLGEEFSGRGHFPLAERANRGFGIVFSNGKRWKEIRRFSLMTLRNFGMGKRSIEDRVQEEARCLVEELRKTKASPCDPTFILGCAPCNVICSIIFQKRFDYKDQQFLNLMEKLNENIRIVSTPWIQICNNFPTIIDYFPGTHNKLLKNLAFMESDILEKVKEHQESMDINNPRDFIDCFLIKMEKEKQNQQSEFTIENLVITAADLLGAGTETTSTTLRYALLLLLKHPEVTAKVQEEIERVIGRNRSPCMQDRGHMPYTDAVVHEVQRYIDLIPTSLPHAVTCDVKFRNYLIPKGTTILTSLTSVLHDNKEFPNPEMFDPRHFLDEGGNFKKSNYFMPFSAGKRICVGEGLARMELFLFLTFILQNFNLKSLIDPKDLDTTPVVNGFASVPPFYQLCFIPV
Cytochrome P450 2C9, sequence (P11712 whole entry): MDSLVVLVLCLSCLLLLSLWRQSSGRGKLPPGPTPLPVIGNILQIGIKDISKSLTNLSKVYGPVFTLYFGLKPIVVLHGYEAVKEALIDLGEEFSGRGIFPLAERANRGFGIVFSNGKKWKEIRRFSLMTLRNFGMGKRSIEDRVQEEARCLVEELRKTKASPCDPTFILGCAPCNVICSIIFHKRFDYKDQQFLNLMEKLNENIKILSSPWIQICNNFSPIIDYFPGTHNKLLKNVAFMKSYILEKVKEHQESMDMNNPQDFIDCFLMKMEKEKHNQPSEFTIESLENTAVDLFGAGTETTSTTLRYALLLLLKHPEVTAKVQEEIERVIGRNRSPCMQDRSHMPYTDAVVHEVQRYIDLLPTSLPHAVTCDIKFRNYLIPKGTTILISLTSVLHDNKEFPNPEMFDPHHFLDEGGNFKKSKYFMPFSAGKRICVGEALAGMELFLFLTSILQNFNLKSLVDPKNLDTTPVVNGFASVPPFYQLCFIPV
Plasmepsin V (Plasmodium falciparum (isolate 3D7)), sequence (Q8I6Z5 whole entry, looked up): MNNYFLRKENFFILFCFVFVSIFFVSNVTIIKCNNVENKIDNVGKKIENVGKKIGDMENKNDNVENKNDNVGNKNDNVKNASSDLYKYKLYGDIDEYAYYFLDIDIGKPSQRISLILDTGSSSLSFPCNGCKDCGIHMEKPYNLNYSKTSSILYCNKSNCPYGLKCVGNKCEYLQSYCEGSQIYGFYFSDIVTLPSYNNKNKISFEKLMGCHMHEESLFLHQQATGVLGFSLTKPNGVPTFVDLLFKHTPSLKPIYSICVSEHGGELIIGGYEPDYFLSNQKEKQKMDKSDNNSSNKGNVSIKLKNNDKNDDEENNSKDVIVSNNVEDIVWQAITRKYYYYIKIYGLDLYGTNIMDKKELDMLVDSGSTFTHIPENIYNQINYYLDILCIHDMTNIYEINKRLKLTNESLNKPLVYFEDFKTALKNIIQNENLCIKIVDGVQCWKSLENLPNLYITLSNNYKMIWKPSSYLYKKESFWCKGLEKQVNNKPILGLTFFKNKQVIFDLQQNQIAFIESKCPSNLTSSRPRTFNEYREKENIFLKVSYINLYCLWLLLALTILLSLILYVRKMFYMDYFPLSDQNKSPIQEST
Plasmepsin V, sequence (Q8I6Z5 whole entry): as the sequence (Q8I6Z5 whole entry, looked up) above
Cytochrome P450 2D6, sequence (P10635 whole entry): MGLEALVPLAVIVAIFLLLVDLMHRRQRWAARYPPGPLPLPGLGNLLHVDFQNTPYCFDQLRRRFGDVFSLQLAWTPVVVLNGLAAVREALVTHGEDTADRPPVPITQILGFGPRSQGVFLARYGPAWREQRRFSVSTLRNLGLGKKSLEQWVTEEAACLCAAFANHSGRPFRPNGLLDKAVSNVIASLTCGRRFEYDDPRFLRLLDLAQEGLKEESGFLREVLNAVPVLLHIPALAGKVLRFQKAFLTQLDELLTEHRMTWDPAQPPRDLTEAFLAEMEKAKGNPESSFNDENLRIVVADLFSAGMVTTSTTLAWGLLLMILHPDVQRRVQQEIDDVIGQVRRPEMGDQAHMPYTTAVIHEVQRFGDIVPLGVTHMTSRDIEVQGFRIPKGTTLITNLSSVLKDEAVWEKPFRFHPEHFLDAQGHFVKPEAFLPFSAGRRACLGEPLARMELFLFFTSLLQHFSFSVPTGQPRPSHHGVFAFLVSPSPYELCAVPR

IC50 (Plasmepsin V): 977 nM | IC50 (Plasmodium falciparum [1]): 2760 nM | IC50 (Plasmodium falciparum [2]): 140 nM
Structure (SMILES): CCC(CN1C(=N)NC(c2ccccc2)(c2ccccc2)C1=O)c1ccccc1 (racemic)

Structure (SMILES): COc1ccc(C2(c3ccc(OC)cc3)NC(=N)N(C3CCCCC3)C2=O)cc1
inhibition (INH) (Cytochrome P450 2D6): Not Active | Stability (Liver microsome [3]): Stable | Ratio IC50 [4]: > 1000 | inhibition [5]: inactive | inhibition (INH) (Cytochrome P450 3A4): Active | IC50 (Plasmodium falciparum [1]): 463 nM | Stability (Liver microsome [6]): Stable | Ratio IC50 [7]: 300 | Stability [8]: Stable | inhibition in vivo at 100 mg/kg (Plasmodium chabaudi [9]): 89% | Activity (HepG2): Toxic | Activity (Mus musculus): Non-toxic | inhibition (Plasmodium falciparum [10]): Active | inhibition (INH) (Cytochrome P450 2C19): Not Active | inhibition (INH) (Cytochrome P450 2C9): Not Active | Ratio IC50 [11]: > 1000 | IC50 (Plasmodium falciparum [12]): 480 nM | inhibition (INH) (Cytochrome P450 1A2): Not Active | inhibition (INH) (Plasmodium chabaudi [13]): 100%
